# Assay results as given in ChEMBL document CHEMBL1131170 (J Med Chem, 1998).
# Activity calls are given as the source filed them. The calls are words filed in the database; no cut-off is given here.
# How the values were obtained:
# [1] = molecular target: T1, Protein farnesyltransferase (Homo sapiens, UniProt P49354+P49356); experiment: inhibitory activity against human Farnesyltransferase; format: protein-complex assay
# How it was run: (§1)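 Compounds in 100% DMSO diluted 20-fold, giving 5% DMSO final. Farnesyl transfer measured; IC50 determined.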
# [2] = molecular target: T1, Protein farnesyltransferase; experiment: Inhibitory activity against human Farnesyltransferase; format: protein-complex assay; how it was run: as §1
# [3] = molecular target: T1, Protein farnesyltransferase; experiment: Inhibition of human Farnesyltransferase using Ras-CVLS; format: protein-complex assay
# HepG2 [4] = experiment: Inhibition of cholesterol biosynthesis in HepG2 cells at 42 uM; format: functional; details: Homo sapiens
# How it was run: (§2)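 HepG2 cells seeded at 2 × 10^5/well on day 0, fed delipidated-serum medium on day 3 and again on day 5, when compounds in DMSO were added for 4 h. Labeled with [14C]acetate (3 µCi/mL) for 2 h, then saponified, acidified, petroleum ether extracted twice, TLC on silica (petroleum ether–ethyl ether–acetic acid 75:25:1), phosphor imaging; incorporation into cholesterol.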
# HepG2 [5] = experiment: Inhibition of cholesterol biosynthesis in HepG2 cells at 21 uM; format: functional; details: Homo sapiens; how it was run: as §2
# HepG2 [6] = experiment: Inhibition of cholesterol biosynthesis in HepG2 cells at 106 uM; format: functional; details: Homo sapiens; how it was run: as §2
# [7] = Inhibition of human Geranylgeranyl transferase using Ras-CAIL
# [8] = inhibition of human Geranylgeranyl transferase using Ras-CVIM
# [9] = molecular target: T1, Protein farnesyltransferase; experiment: (§3) Inhibition of human Farnesyltransferase; format: protein-complex assay; how it was run: as §1
# [10] = molecular target: T1, Protein farnesyltransferase; experiment: as §3; format: protein-complex assay; how it was run: as §1; remark: listed apart in the source
# [11] = molecular target: T1, Protein farnesyltransferase; experiment: as §3; format: protein-complex assay; details: concentration not given here; how it was run: as §1
# [12] = molecular target: T1, Protein farnesyltransferase; experiment: as §3; format: protein-complex assay; how it was run: as §1; remark: listed apart in the source
# [13] = molecular target: T1, Protein farnesyltransferase; experiment: as §3; format: protein-complex assay; how it was run: as §1; remark: listed apart in the source
# [14] = molecular target: T1, Protein farnesyltransferase; experiment: as §3; format: protein-complex assay; details: concentration not given here; how it was run: as §1; remark: listed apart in the source
# [15] = molecular target: T1, Protein farnesyltransferase; experiment: as §3; format: protein-complex assay; how it was run: as §1; remark: listed apart in the source
# HepG2 [16] = experiment: Inhibition of cholesterol biosynthesis in HepG2 cells at 32 uM; format: functional; details: Homo sapiens; how it was run: as §2
# [17] = molecular target: T1, Protein farnesyltransferase; experiment: as §3; format: protein-complex assay; how it was run: as §1; remark: listed apart in the source
# [18] = molecular target: T1, Protein farnesyltransferase; experiment: as §3; format: protein-complex assay; how it was run: as §1; remark: listed apart in the source
# HepG2 [19] = experiment: Inhibition of cholesterol biosynthesis in HepG2 cells at 16 uM; format: functional; details: Homo sapiens; how it was run: as §2
# HepG2 [20] = experiment: Inhibition of cholesterol biosynthesis in HepG2 cells at 81 uM; format: functional; details: Homo sapiens; how it was run: as §2
# [21] = molecular target: T1, Protein farnesyltransferase; experiment: Inhibition of human Farnesyltransferase at 100 uM; format: protein-complex assay
# HepG2 [22] = experiment: Inhibition of cholesterol biosynthesis in HepG2 cells at 25 uM; format: functional; details: Homo sapiens
# How it was run: (§4)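 HepG2 cells seeded on day 0; fresh medium with delipidated serum on day 3 and again on day 5, when compounds (DMSO stocks) were added for 4 h. Extracts were separated by silica TLC (petroleum ether–ethyl ether–acetic acid 75:25:1) and quantified by phosphor imaging as cholesterol incorporation.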
# HepG2 [23] = experiment: Inhibition of cholesterol biosynthesis in HepG2 cells at 2.5 uM; format: functional; details: Homo sapiens; how it was run: as §4
# [24] = molecular target: T1, Protein farnesyltransferase; experiment: Inhibition of human Farnesyltransferase, inactive at 100 uM; format: protein-complex assay
SMILES,IC50 [1],IC50 [2],further results
CC[C@H]1CC2=CC(=O)CC[C@]2(C)C2CC[C@]3(C)C(C(C)CCCC(C)C)CCC3C21 (stereo not given in full),> 100 µM,,
CC(CCC(=O)O)C1CCC2C3C(CC[C@]12C)[C@@](C)(CCC(=O)O)C(=O)C[C@@H]3C (stereo not given in full),,31 µM,
CC(C)CCCC(C)C1CCC2C3CCC(=O)[C@](C)(CCC(=O)O)C3CC[C@]12C (stereo not given in full),,40 µM,
C[C@H](CCC(O)C(C)(C)O)[C@H]1CC[C@@]2(C)C3=C(CC[C@]12C)[C@@]1(C)C[C@@H](O)C(=O)C(C)(C)[C@@H]1CC3 (stereo not given in full) [CLAVARINONE],15 µM,,IC50 [3]: 8 µM; inhibition at 42 µM (HepG2 [4]): 74%; inhibition at 21 µM (HepG2 [5]): 59%; inhibition at 106 µM (HepG2 [6]): 97%; IC50 [7]: 35 µM; IC50 [8]: > 50 µM
COC(=O)CC[C@@]1(C)C(=O)C[C@H](C)C2C3CCC(C(C)CCCC(C)C)[C@@]3(C)CCC21 (stereo not given in full),> 100 µM,,
CC(=O)OCC(=O)[C@@]1(O)CC[C@H]2[C@@H]3CCC4=CC(=O)CC[C@]4(C)[C@H]3C(=O)C[C@@]21C [CORTISONE ACETATE],12 µM,,
CCOC(=O)C[C@H](C[C@@]1(C)C(=O)CCC2C3CCC(C(C)CCCC(C)C)[C@@]3(C)CCC21)C(=O)O (stereo not given in full),,> 100 µM,
CC(C)CCCC(C)C1CCC2C3CCC(=O)[C@](C)(C[C@@H](CC(=O)O)C(=O)O)C3CC[C@]12C (stereo not given in full),,,IC50 [9]: 190 nM
CC(C)C(=O)OCC(=O)C1CCC2C3CCC(=O)[C@](C)(CCC(=O)O)C3C(=O)C[C@]12C (stereo not given in full),,40 µM,
C[C@H](CCC(O)C(C)(C)O)[C@H]1CC[C@@]2(C)C3=C(CC[C@]12C)[C@@]1(C)C[C@@H](OC(=O)CC(C)(O)CC(=O)O)C(=O)C(C)(C)[C@@H]1CC3 (stereo not given in full) [CLAVARIC ACID],,,FPTase activity (fM ug-1 min-1) [10]: 3330; IC50 [3]: 0.35 µM; inhibition [11]: 84%; FPTase activity (fM ug-1 min-1) [12]: 7340; inhibition ([12]; concentration not given here): 70%; FPTase activity (fM ug-1 min-1) [13]: 2390; inhibition [14]: 81%; FPTase activity (fM ug-1 min-1) [15]: 694; inhibition at 32 µM (HepG2 [16]): 0%; IC50 [7]: 21 µM; FPTase activity (fM ug-1 min-1) [17]: 592; IC50 [8]: > 50 µM; FPTase activity (fM ug-1 min-1) [18]: 3340; inhibition at 16 µM (HepG2 [19]): 0%; inhibition at 81 µM (HepG2 [20]): 69%
CC[C@H]1CC(=O)[C@](C)(C[C@@H](CC(=O)O)C(=O)O)C2CC[C@]3(C)C(C(C)CCCC(C)C)CCC3C21 (stereo not given in full),,3 µM,
CCC(CC)C(=O)OCC(=O)[C@@]1(O)CCC2C3CCC4=CC(=O)CC[C@]4(C)C3[C@@H](O)C[C@@]21C (stereo not given in full),> 100 µM,,
COC(=O)CC[C@@]1(C)C(=O)CCC2C1C(=O)C[C@@]1(C)C2CC[C@@]12OCOC21COCO1 (stereo not given in full),,26 µM,
C[C@]12CC(=O)C3C(CCC4=CC(=O)CC[C@@]43C)C1CCC2C(=O)CO (stereo not given in full),> 100 µM,,
CC(C)(CC(=O)O)CC(=O)OCC(=O)[C@@]1(O)CCC2C3CCC4=CC(=O)C=C[C@]4(C)[C@@]3(F)[C@@H](O)C[C@@]21C (stereo not given in full),,,inhibition [21]: 63%
C[C@]12C=C(C3OCCO3)C(=O)C=C1CCC1C2C(=O)C[C@@]2(C)C1CC[C@@]21OCOC12COCO2 (stereo not given in full),38 µM,,
CC(=O)OCC(=O)[C@@]1(O)C(C)CC2C3CCC4=CC(=O)C=C[C@]4(C)C3=CC[C@@]21C (stereo not given in full),40 µM,,
CCOC(=O)C[C@H](C[C@@]1(C)C(=O)C[C@H](CC)C2C3CCC(C(C)CCCC(C)C)[C@@]3(C)CCC21)C(=O)O (stereo not given in full),,40 µM,
CC(CCC(=O)O)C1CC[C@H]2[C@@H]3CCC4CC(=O)CC[C@]4(C)[C@H]3CC(=O)[C@]12C (stereo not given in full),,,inhibition [21]: 33%
CC(C)=CCCC(C)C1CC[C@@]2(C)C3=C(CC[C@]12C)[C@@]1(C)CCC(=O)C(C)(C)C1CC3 (stereo not given in full),12 µM,,
CC(C)CCCC(C)C1CCC2C3C(CC[C@]12C)[C@@](C)(CCC(=O)O)C(=O)C[C@@H]3C (stereo not given in full),,0.9 µM,
CC(CCCC(C)(C)O)[C@H]1CC[C@H]2C3CC=C4C[C@@H](O)CC[C@]4(C)[C@H]3CC[C@]12C (stereo not given in full),,,inhibition at 25 µM (HepG2 [22]): 90%; inhibition at 2.5 µM (HepG2 [23]): 87%

SMILES,IC50 [1],IC50 [2],further results
CCOC(=O)C[C@@H]1C[C@@]2(C)C(=CC1=O)CCC1C3CCC(C(C)CCCC(C)C)[C@@]3(C)CCC12 (stereo not given in full),> 100 µM,,
CC[C@H]1CC(=O)[C@](C)(CCC(=O)O)C2CC[C@]3(C)C(C(C)CCCC(C)C)CCC3C21 (stereo not given in full),,60 µM,
CC(C)CCCC(C)C1CCC2C3C(CC[C@]12C)[C@@](C)(C[C@@H](CC(=O)O)C(=O)O)C(=O)C[C@@H]3C (stereo not given in full),,0.04 µM,
CC(C)(CC(=O)O)CC(=O)OCC(=O)[C@@]1(O)CCC2C3CCC4=CC(=O)CC[C@]4(C)[C@@]3(F)[C@@H](O)C[C@@]21C (stereo not given in full),48 µM,,
CC(C)CCCC(C)C1CCC2C3CCC4=CC(=O)[C@H](CC(=O)O)C[C@]4(C)C3CC[C@]12C (stereo not given in full),> 100 µM,,
C[C@]1(CCC(=O)O)C(=O)CCC2C1C(=O)C[C@@]1(C)C2CC[C@@]12OCOC21COCO1 (stereo not given in full),,29 µM,
C[C@]12CCC(=O)C=C1CCC1C2C(=O)C[C@@]2(C)C1CCC2(O)C(=O)COC(=O)CCC(=O)O (stereo not given in full),24 µM,,
CC(C)CCCC(C)C1CCC2C3CC[C@@H](C(=O)O)[C@](C)(CCC(=O)O)C3CC[C@]12C (stereo not given in full),,21 µM,
CC(=O)OCC(=O)[C@@]1(O)CCC2C3CCC4=CC(=O)CC[C@]4(C)C3[C@@H](O)C[C@@]21C (stereo not given in full),,,inhibition [21]: 6%
CC(=O)C1CCC2C3CCC(=O)[C@](C)(CCC(=O)O)C3C(=O)C[C@]12C (stereo not given in full),,> 100 µM,
CC(=O)OCC(=O)[C@@]1(O)CCC2C3CCC4=CC(=O)CC[C@]4(C)C3CC[C@@]21C (stereo not given in full),,,inhibition [21]: 6%
C[C@H]1CC2C3CCC4=CC(=O)C=C[C@]4(C)C3C(=O)C[C@]2(C)[C@]12OCOC21COCO1 (stereo not given in full),96 µM,,
C[C@@H]1CC2C3CCC4=CC(=O)C=C[C@]4(C)C3C(=O)C[C@]2(C)[C@]12OCOC21COCO1 (stereo not given in full),> 100 µM,,
C[C@]12CCC(=O)C=C1CC[C@@H]1[C@@H]2[C@@H](O)C[C@@]2(C)[C@H]1CC[C@]2(O)C(=O)COC(=O)CCC(=O)O,,,inhibition [21]: 46%
CC(C)CCCC(C)C1CCC2C3CC=C4C(C)(C)C(=O)CC[C@]4(C)C3CC[C@]12C (stereo not given in full),,,inhibition [24]: inactive
CC(C)CCCC(C)C1CCC2C3CCC(=O)C(CCC(=O)O)C3CC[C@]12C (stereo not given in full),,1.2 µM,
CCC(CC)C(=O)OCC(=O)[C@@]1(O)CCC2C3CCC4=CC(=O)CC[C@]4(C)C3C(=O)C[C@@]21C (stereo not given in full),56 µM,,
C[C@]12C=C(C=O)C(=O)C=C1CCC1C2C(=O)C[C@@]2(C)C1CC[C@@]21OCOC12COCO2 (stereo not given in full),1.2 µM,,
C[C@]12CCC(=O)C=C1CCC1C2C(=O)C[C@@]2(C)C1CC[C@]2(O)C(=O)COC(=O)CC(CC(=O)O)C(=O)O (stereo not given in full),50 µM,,
C[C@]1(C(=O)O)C(=O)CCC2C1C(=O)C[C@@]1(C)C2CC[C@@]12OCOC21COCO1 (stereo not given in full),,> 100 µM,
C[C@]12C=CC(=O)C=C1CC[C@@H]1[C@@H]2[C@@H](O)C[C@@]2(C)[C@H]1CC[C@]2(O)C(=O)COC(=O)CCC(=O)O,,,inhibition [21]: 36%
CC(C)C(=O)OCC(=O)[C@@]1(O)CCC2C3CCC4=CC(=O)CC[C@]4(C)C3C(=O)C[C@@]21C (stereo not given in full),15 µM,,
